ChEMBL document CHEMBL4152256, “Structure-activity relationship of new antimalarial 1-aryl-3-susbtituted propanol derivatives: Synthesis, preliminary toxicity profiling, parasite life cycle stage studies, target exploration, and targeted delivery” (Eur J Med Chem, 2018)

What was measured:
[1] = Genotoxicity in Salmonella typhimurium TA1535 harboring pSK1002 assessed as umu gene induction at 0.008 mg/ml in presence of Sprague-Dawley rat liver S9 fraction after by SOS/umu assay relative to control; assay type: toxicity, organism-based; conditions: salmonella enterica subsp. enterica serovar typhimurium, read-out: FC
[2] = Genotoxicity in Salmonella typhimurium TA1535 harboring pSK1002 assessed as survival at 0.063 mg/ml in presence of Sprague-Dawley rat liver S9 fraction after by SOS/umu assay relative to control; assay type: toxicity, organism-based; conditions: salmonella enterica subsp. enterica serovar typhimurium, read-out: Survival
[3] = Genotoxicity in Salmonella typhimurium TA1535 harboring pSK1002 assessed as survival at 0.063 mg/ml in absence of Sprague-Dawley rat liver S9 fraction after by SOS/umu assay relative to control; assay type: toxicity, organism-based; conditions: salmonella enterica subsp. enterica serovar typhimurium, read-out: Survival
[4] = Genotoxicity in Salmonella typhimurium TA1535 harboring pSK1002 assessed as survival at 0.016 mg/ml in absence of Sprague-Dawley rat liver S9 fraction after by SOS/umu assay relative to control; assay type: toxicity, organism-based; conditions: salmonella enterica subsp. enterica serovar typhimurium, read-out: Survival
Plasmodium falciparum [5] = assay: Antiplasmodial activity against chloroquine-sensitive Plasmodium falciparum 3D7 by [3H]-hypoxanthine incorporation assay; assay type: functional, organism-based; conditions: Plasmodium falciparum, 3D7
In short: (§1)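 Blood-stage P. falciparum 3D7 and FCR-3 were tested by a modified [3H]-hypoxanthine incorporation assay. Chloroquine was the reference in all runs.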

[6] = Genotoxicity in Salmonella typhimurium TA1535 harboring pSK1002 assessed as umu gene induction at 0.031 mg/ml in absence of Sprague-Dawley rat liver S9 fraction after by SOS/umu assay relative to control; assay type: toxicity, organism-based; conditions: salmonella enterica subsp. enterica serovar typhimurium, read-out: FC
[7] = Genotoxicity in Salmonella typhimurium TA1535 harboring pSK1002 assessed as umu gene induction at 0.125 mg/ml in absence of Sprague-Dawley rat liver S9 fraction after by SOS/umu assay relative to control; assay type: toxicity, organism-based; conditions: salmonella enterica subsp. enterica serovar typhimurium, read-out: FC
[8] = Genotoxicity in Salmonella typhimurium TA1535 harboring pSK1002 assessed as survival at 0.016 mg/ml in presence of Sprague-Dawley rat liver S9 fraction after by SOS/umu assay relative to control; assay type: toxicity, organism-based; conditions: salmonella enterica subsp. enterica serovar typhimurium, read-out: Survival
[9] = Genotoxicity in Salmonella typhimurium TA1535 harboring pSK1002 assessed as umu gene induction at 0.031 mg/ml in presence of Sprague-Dawley rat liver S9 fraction after by SOS/umu assay relative to control; assay type: toxicity, organism-based; conditions: salmonella enterica subsp. enterica serovar typhimurium, read-out: FC
[10] = Genotoxicity in Salmonella typhimurium TA1535 harboring pSK1002 assessed as umu gene induction at 0.016 mg/ml in absence of Sprague-Dawley rat liver S9 fraction after by SOS/umu assay relative to control; assay type: toxicity, organism-based; conditions: salmonella enterica subsp. enterica serovar typhimurium, read-out: FC
[11] = Genotoxicity in Salmonella typhimurium TA1535 harboring pSK1002 assessed as survival at 0.001 mg/ml in absence of Sprague-Dawley rat liver S9 fraction after by SOS/umu assay relative to control; assay type: toxicity, organism-based; conditions: salmonella enterica subsp. enterica serovar typhimurium, read-out: Survival
[12] = Genotoxicity in Salmonella typhimurium TA1535 harboring pSK1002 assessed as umu gene induction at 0.063 mg/ml in presence of Sprague-Dawley rat liver S9 fraction after by SOS/umu assay relative to control; assay type: toxicity, organism-based; conditions: salmonella enterica subsp. enterica serovar typhimurium, read-out: FC
[13] = Genotoxicity in Salmonella typhimurium TA1535 harboring pSK1002 assessed as survival at 0.008 mg/ml in presence of Sprague-Dawley rat liver S9 fraction after by SOS/umu assay relative to control; assay type: toxicity, organism-based; conditions: salmonella enterica subsp. enterica serovar typhimurium, read-out: Survival
[14] = Genotoxicity in Salmonella typhimurium TA1535 harboring pSK1002 assessed as umu gene induction at 0.004 mg/ml in absence of Sprague-Dawley rat liver S9 fraction after by SOS/umu assay relative to control; assay type: toxicity, organism-based; conditions: salmonella enterica subsp. enterica serovar typhimurium, read-out: FC
[15] = Genotoxicity in Salmonella typhimurium TA1535 harboring pSK1002 assessed as survival at 0.125 mg/ml in absence of Sprague-Dawley rat liver S9 fraction after by SOS/umu assay relative to control; assay type: toxicity, organism-based; conditions: salmonella enterica subsp. enterica serovar typhimurium, read-out: Survival
[16] = Genotoxicity in Salmonella typhimurium TA1535 harboring pSK1002 assessed as umu gene induction at 0.008 mg/ml in absence of Sprague-Dawley rat liver S9 fraction after by SOS/umu assay relative to control; assay type: toxicity, organism-based; conditions: salmonella enterica subsp. enterica serovar typhimurium, read-out: FC
[17] = Genotoxicity in Salmonella typhimurium TA1535 harboring pSK1002 assessed as umu gene induction at 0.016 mg/ml in presence of Sprague-Dawley rat liver S9 fraction after by SOS/umu assay relative to control; assay type: toxicity, organism-based; conditions: salmonella enterica subsp. enterica serovar typhimurium, read-out: FC
[18] = Genotoxicity in Salmonella typhimurium TA1535 harboring pSK1002 assessed as umu gene induction at 0.125 mg/ml in presence of Sprague-Dawley rat liver S9 fraction after by SOS/umu assay relative to control; assay type: toxicity, organism-based; conditions: salmonella enterica subsp. enterica serovar typhimurium, read-out: FC
[19] = Genotoxicity in Salmonella typhimurium TA1535 harboring pSK1002 assessed as umu gene induction at 0.063 mg/ml in absence of Sprague-Dawley rat liver S9 fraction after by SOS/umu assay relative to control; assay type: toxicity, organism-based; conditions: salmonella enterica subsp. enterica serovar typhimurium, read-out: FC
[20] = Genotoxicity in Salmonella typhimurium TA1535 harboring pSK1002 assessed as survival at 0.002 mg/ml in absence of Sprague-Dawley rat liver S9 fraction after by SOS/umu assay relative to control; assay type: toxicity, organism-based; conditions: salmonella enterica subsp. enterica serovar typhimurium, read-out: Survival
[21] = Genotoxicity in Salmonella typhimurium TA1535 harboring pSK1002 assessed as survival at 0.001 mg/ml in presence of Sprague-Dawley rat liver S9 fraction after by SOS/umu assay relative to control; assay type: toxicity, organism-based; conditions: salmonella enterica subsp. enterica serovar typhimurium, read-out: Survival
[22] = Cytotoxicity against human HepG2A16 cells by MTT assay; assay type: cell-based; conditions: HepG2A16 cells
In short: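 MTT viability assay on HepG2-A16 cells, giving CC50 values.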

[23] = Selectivity index, ratio of CC50 for human HepG2A16 cells by MTT assay to IC50 for multidrug-resistant Plasmodium falciparum FCR-3; assay type: toxicity; conditions: HepG2A16 cells, read-out: Ratio CC50/IC50
In short: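 HepG2-A16 human hepatoma cells were tested by MTT viability assay to give CC50. Blood-stage activity was measured against the multidrug-resistant P. falciparum FCR-3 strain by [3H]-hypoxanthine incorporation to give IC50. SI = CC50 HepG2 / FCR-3 IC50.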

[24] = Genotoxicity in Salmonella typhimurium TA1535 harboring pSK1002 assessed as umu gene induction at 0.002 mg/ml in presence of Sprague-Dawley rat liver S9 fraction after by SOS/umu assay relative to control; assay type: toxicity, organism-based; conditions: salmonella enterica subsp. enterica serovar typhimurium, read-out: FC
[25] = Genotoxicity in Salmonella typhimurium TA1535 harboring pSK1002 assessed as umu gene induction at 0.002 mg/ml in absence of Sprague-Dawley rat liver S9 fraction after by SOS/umu assay relative to control; assay type: toxicity, organism-based; conditions: salmonella enterica subsp. enterica serovar typhimurium, read-out: FC
[26] = Genotoxicity in Salmonella typhimurium TA1535 harboring pSK1002 assessed as umu gene induction at 0.001 mg/ml in absence of Sprague-Dawley rat liver S9 fraction after by SOS/umu assay relative to control; assay type: toxicity, organism-based; conditions: salmonella enterica subsp. enterica serovar typhimurium, read-out: FC
[27] = Genotoxicity in Salmonella typhimurium TA1535 harboring pSK1002 assessed as survival at 0.002 mg/ml in presence of Sprague-Dawley rat liver S9 fraction after by SOS/umu assay relative to control; assay type: toxicity, organism-based; conditions: salmonella enterica subsp. enterica serovar typhimurium, read-out: Survival
[28] = Genotoxicity in Salmonella typhimurium TA1535 harboring pSK1002 assessed as umu gene induction at 0.001 mg/ml in presence of Sprague-Dawley rat liver S9 fraction after by SOS/umu assay relative to control; assay type: toxicity, organism-based; conditions: salmonella enterica subsp. enterica serovar typhimurium, read-out: FC
Plasmodium falciparum [29] = assay: Antiplasmodial activity against multidrug-resistant Plasmodium falciparum FCR-3 by [3H]-hypoxanthine incorporation assay; assay type: functional, organism-based, FCR-3/Gambia; conditions: Plasmodium falciparum, FCR-3/Gambia; in short: as §1
[30] = Genotoxicity in Salmonella typhimurium TA1535 harboring pSK1002 assessed as survival at 0.125 mg/ml in presence of Sprague-Dawley rat liver S9 fraction after by SOS/umu assay relative to control; assay type: toxicity, organism-based; conditions: salmonella enterica subsp. enterica serovar typhimurium, read-out: Survival
[31] = Genotoxicity in Salmonella typhimurium TA1535 harboring pSK1002 assessed as umu gene induction at 0.004 mg/ml in presence of Sprague-Dawley rat liver S9 fraction after by SOS/umu assay relative to control; assay type: toxicity, organism-based; conditions: salmonella enterica subsp. enterica serovar typhimurium, read-out: FC
[32] = Genotoxicity in Salmonella typhimurium TA1535 harboring pSK1002 assessed as survival at 0.008 mg/ml in absence of Sprague-Dawley rat liver S9 fraction after by SOS/umu assay relative to control; assay type: toxicity, organism-based; conditions: salmonella enterica subsp. enterica serovar typhimurium, read-out: Survival
[33] = Genotoxicity in Salmonella typhimurium TA1535 harboring pSK1002 assessed as survival at 0.004 mg/ml in absence of Sprague-Dawley rat liver S9 fraction after by SOS/umu assay relative to control; assay type: toxicity, organism-based; conditions: salmonella enterica subsp. enterica serovar typhimurium, read-out: Survival
[34] = Genotoxicity in Salmonella typhimurium TA1535 harboring pSK1002 assessed as survival at 0.031 mg/ml in absence of Sprague-Dawley rat liver S9 fraction after by SOS/umu assay relative to control; assay type: toxicity, organism-based; conditions: salmonella enterica subsp. enterica serovar typhimurium, read-out: Survival
[35] = Genotoxicity in Salmonella typhimurium TA1535 harboring pSK1002 assessed as survival at 0.004 mg/ml in presence of Sprague-Dawley rat liver S9 fraction after by SOS/umu assay relative to control; assay type: toxicity, organism-based; conditions: salmonella enterica subsp. enterica serovar typhimurium, read-out: Survival
[36] = Genotoxicity in Salmonella typhimurium TA1535 harboring pSK1002 assessed as survival at 0.031 mg/ml in presence of Sprague-Dawley rat liver S9 fraction after by SOS/umu assay relative to control; assay type: toxicity, organism-based; conditions: salmonella enterica subsp. enterica serovar typhimurium, read-out: Survival
[37] = Solubility of the compound in DSPC:cholesterol:DSPE-PEG2000-Mal:DOPE-Rho lipid mixture at 250 uM; assay type: physicochemical
In short: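 Compound added at 250 µM drug to the initial liposome lipid mixture (10 mM total lipid); precipitation and UV-visible absorbance above 300 nm assessed after encapsulation, removal of unencapsulated material and extraction with 1% w/v SDS in RPMI-A.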

## O=[N+]([O-])c1ccccc1N1CCN(CCC(O)c2ccc(F)c3ccccc23)CC1 (stereo unspecified)
[1]
  fold induction at 0.008 mg/ml: 1
[2]
  viability at 0.063 mg/ml: 63.8%
[3]
  viability at 0.063 mg/ml: 118%
[4]
  viability at 0.016 mg/ml: 50.6%
Plasmodium falciparum [5]
  IC50: 920 nM
[6]
  fold induction at 0.031 mg/ml: 1.5
[7]
  fold induction at 0.125 mg/ml: 0.5
[8]
  viability at 0.016 mg/ml: 64.5%
[9]
  fold induction at 0.031 mg/ml: 1.9
[10]
  fold induction at 0.016 mg/ml: 2
[11]
  viability at 0.001 mg/ml: 100%
[12]
  fold induction at 0.063 mg/ml: 1.4
[13]
  viability at 0.008 mg/ml: 89.5%
[14]
  fold induction at 0.004 mg/ml: 0.9
[15]
  viability at 0.125 mg/ml: 174%
[16]
  fold induction at 0.008 mg/ml: 1.7
[17]
  fold induction at 0.016 mg/ml: 1.9
[18]
  fold induction at 0.125 mg/ml: 1.3
[19]
  fold induction at 0.063 mg/ml: 0.8
[20]
  viability at 0.002 mg/ml: 111%
[21]
  viability at 0.001 mg/ml: 77.8%
[22]
  CC50: 19900 nM
[23]
  selectivity ratio: 8
[24]
  fold induction at 0.002 mg/ml: 0.7
[25]
  fold induction at 0.002 mg/ml: 0.9
[26]
  fold induction at 0.001 mg/ml: 1.1
[27]
  viability at 0.002 mg/ml: 84.3%
[28]
  fold induction at 0.001 mg/ml: 1.4
Plasmodium falciparum [29]
  IC50: 2620 nM
[30]
  viability at 0.125 mg/ml: 76.2%
[31]
  fold induction at 0.004 mg/ml: 1.2
[32]
  viability at 0.008 mg/ml: 87.9%
[33]
  viability at 0.004 mg/ml: 106%
[34]
  viability at 0.031 mg/ml: 66.8%
[35]
  viability at 0.004 mg/ml: 92.2%
[36]
  viability at 0.031 mg/ml: 63.2%

## OC(CCN1CCN(C(c2ccccc2)c2ccccc2)CC1)c1ccc2c(c1)OCO2 (stereo unspecified)
Plasmodium falciparum [5]
  IC50: 1660 nM
[37]
  solubility: Insoluble
[22]
  CC50: 36100 nM
[23]
  selectivity ratio: 25
Plasmodium falciparum [29]
  IC50: 1440 nM
